Screening results from PubChem.
MBD2 inh = inhibitors of human MBD2 binding to methylated oligonucleotide. inhibition, % at 4.4 µM. TR-FRET. actives 0.31% (n = 370,000). Q9UBB5; in the data active means inhibition above about 13%
LEDGF integ inh = blocks HIV-1 LEDGF/p75-dependent DNA integration. inhibition, % at 3.7 µM. AID 743269. actives 0.64% (n = 370,000). TR-FRET IN-LEDGF/p75 DNA integration, Eu/Cy5;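 active means inhibition above the screen-wide mean plus 3 SD, cut at about 13% in these data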;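 further: signal is the Cy5 over europium emission ratio at 671 and 618 nm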
UHRF1 binding = UHRF1 methyl-DNA binding inhibition. Q96T88. actives 0.75% (n = 370,000). UHRF1 binding to methylated oligo, TR-FRET. inhibition, % at 4.4 µM. AID 687016; in the data active means inhibition above about 21%;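 further: UHRF1 SRA domain binding a hemimethylated CpG hairpin DNA probe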
TDP2 inh = TDP2 (human) inhibition, absorbance primary screen; O95551; recombinant TDP2, T5PNP hydrolysis, p-nitrophenol absorbance 415 nm; inhibition, % at 12.8 µM; actives 0.34% (n = 370,000);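 active means inhibition above the mean of all tested compounds plus 3 SD, set per campaign, cut at about 25% in these data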
Target sequence (O95551 whole entry, looked up): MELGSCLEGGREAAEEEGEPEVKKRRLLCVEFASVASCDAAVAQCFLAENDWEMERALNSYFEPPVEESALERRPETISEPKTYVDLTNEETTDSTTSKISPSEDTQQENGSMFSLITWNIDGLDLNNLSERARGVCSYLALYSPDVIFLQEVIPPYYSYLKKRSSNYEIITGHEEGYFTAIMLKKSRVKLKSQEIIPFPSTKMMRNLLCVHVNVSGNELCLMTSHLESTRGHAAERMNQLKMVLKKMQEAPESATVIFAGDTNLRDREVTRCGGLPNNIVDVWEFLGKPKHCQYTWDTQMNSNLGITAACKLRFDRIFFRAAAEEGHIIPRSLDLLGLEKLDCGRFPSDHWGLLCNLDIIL
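Incubation: 2 h at 37 °C; Test system: recombinant human TDP2; Quantity: enzyme 120 nM; Read-out basis: percent inhibition; Medium: 50 mM Tris-HCl pH 7.5 with Mg2+, KCl, DTT, BSA; Repeats: single replicate; Compound: 12.8 µM single point, 1% DMSO; Signal: epi absorbance; Reagent: 5 mM T5PNP chromogenic substrate; Benchmarks: no-enzyme high, DMSO-plus-enzyme low.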
ARFGAP1 inhibitor = rat ARFGAP1 inhibition | AID 651572 | Q62848 | inhibition, % at 16.5 µM | Arfgap1-stimulated ARF1 GTP hydrolysis, GDP FP detection | actives 0.26% (n = 360,000);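 active means inhibition above a per-plate limit, mean inhibition of low control wells plus 3 SD, cut at about 25% in these data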
Target sequence (Q62848 1-136 limits assumed): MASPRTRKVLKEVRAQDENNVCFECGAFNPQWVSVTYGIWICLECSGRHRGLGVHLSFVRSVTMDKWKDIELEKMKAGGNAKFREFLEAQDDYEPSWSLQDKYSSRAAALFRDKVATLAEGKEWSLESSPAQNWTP
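Repeats: one replicate per compound; assay system: rat Arfgap1 catalytic domain, aa 1-136; times: enzyme reaction 120 min at 25 °C after 20 min preincubation; detection: FP of antibody-bound GDP Alexa 633 tracer, ex 620/em 688 nm; benchmarks: high control wells lacking Arfgap1, low control full reaction with DMSO; reagent: human ARF1(Δ1-17)-GTP substrate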
ASAP1 GAP inh = inhibitors of human ASAP1 ArfGAP activity; Q9ULH1; ASAP1-stimulated ARF1 GTP hydrolysis, GDP FP detection; inhibition, % at 16.5 µM; AID 624377; actives 0.19% (n = 360,000)
TDP2 inh conf = human TDP2 inhibition, confirmation | recombinant human TDP2, absorbance read-out | actives 22% (n = 1,100) | inhibition, % at 12.8 µM | shares compounds with TDP2 inh
IN multimer up = counter-screen for LEDGF/p75 integration inhibitors: HIV-1 integrase multimerization activators; shares compounds with LEDGF integ inh; TR-FRET HIV-1 integrase multimerization, biochemical; activation, % at 7.7 µM; actives 17% (n = 2,000); AID 1053131; in the data active means activation above about 8.9%
TRFRET interf = TR-FRET optical interference, LEDGF/p75 integration counter-screen. shares compounds with LEDGF integ inh. TR-FRET optical interference counterscreen, HIV-1 IN multimerization. inhibition, % at 7.7 µM. 2,000 tested, under 10 active. AID 1053135;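 active means inhibition above the mean over all tested compounds plus 3 SD, which no compound reached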
LEDGF integ conf = confirmation of HIV-1 LEDGF/p75-dependent integration inhibitors; shares compounds with LEDGF integ inh; AID 1053136; TR-FRET LEDGF/p75-dependent HIV-1 integration, biochemical; actives 36% (n = 2,000); inhibition, % at 3.7 µM; in the data active means inhibition above about 14%
Of the large screens only hits and unclear results are named; the others gave an inactive call (follow-up assays come after a bar, where shown); ! = not confirmed by another sample. Rows were chosen to be rich in hits. Some 2% of all compounds tested hit in one or more screens of this group. Unless noted, no stated cut-off is given here; in the data, active means inhibition above about 25%; inactive means the rest.

COC(=O)C[C@@H]1CC[C@@H]2[C@@H](COc3ccc(NC(=O)Nc4cccc(Cl)c4)cc3C(=O)N2C)O1	none (no result: ARFGAP1 inhibitor, ASAP1 GAP inh)
Cc1ccc(/C=C/C(=O)OCC(=O)c2ccc3c(c2)NC(=O)CO3)o1	none
Cc1ccc(C)c(NC(=O)c2cc(-c3ccc(Cl)cc3)nc3ccccc23)c1	none (no result: ARFGAP1 inhibitor, ASAP1 GAP inh)
O=C1C=C(O)c2cccc(O)c2C1=O	LEDGF integ inh 22.3, TDP2 inh 32.2 | TDP2 inh conf inactive | IN multimer up inactive | TRFRET interf inactive | LEDGF integ conf 14.2
CC(/C=N/NC(=O)CSc1nnc(SCc2ccc(C)cc2)s1)=C\c1ccco1	none (no result: ARFGAP1 inhibitor, ASAP1 GAP inh)
O=C(O)c1cn(-c2ccccc2)nc1-c1ccncc1	none
N#CC1=C(N)C(C#N)(C#N)[C@H](c2ccoc2)[C@H]2CN(Cc3ccccc3)CC=C12	LEDGF integ inh 19.2, TDP2 inh 40.2 | TDP2 inh conf inactive | IN multimer up inactive | TRFRET interf inactive | LEDGF integ conf inactive
COc1ccc(NC(=O)Cn2nnc(-c3ccccc3NC(=O)c3ccco3)n2)cc1	none
Cc1ccc(S(=O)(=O)NC2=C(N3CCN(c4ccccc4F)CC3)C(=O)c3ccccc3C2=O)cc1	LEDGF integ inh 15.2!, TDP2 inh 25.2! | TDP2 inh conf inactive | IN multimer up inactive | TRFRET interf inactive | LEDGF integ conf inactive
COc1ccc(N)c2c1OCCC2=O	LEDGF integ inh 19.2, TDP2 inh 33.6 | TDP2 inh conf inactive | IN multimer up inactive | TRFRET interf inactive | LEDGF integ conf inactive
NS(=O)(=O)c1ccc(NC2=CC(=O)C(=O)c3ccccc32)cc1	LEDGF integ inh 31.9, TDP2 inh 60.9 | TDP2 inh conf 63.1 | IN multimer up inactive | TRFRET interf inactive | LEDGF integ conf 61.6
O=C(COC(=O)/C=C/c1ccco1)NCc1ccco1	none
COc1cccc(NC(=O)n2ccc3ccc(-c4ccc5cc[nH]c5c4)cc32)c1	none (no result: ARFGAP1 inhibitor, ASAP1 GAP inh)
Cc1ccc2c(c1C)-c1c(ccc(C)c1C)C(=O)C2=O	LEDGF integ inh 14.1, TDP2 inh 79.3 | TDP2 inh conf 67.3 | IN multimer up inactive | TRFRET interf inactive | LEDGF integ conf 68.8
O=C(Nc1ccccc1)OC1CC2CC1[C@H]1CCCCN1[C@H]2Cc1ccccc1 (some centres undefined)	none (no result: ARFGAP1 inhibitor, ASAP1 GAP inh)
O=C(N/N=C/c1ccc(O)cc1O)C(=O)N/N=C/c1ccc(O)cc1O	LEDGF integ inh 15.3, TDP2 inh 25.5 | TDP2 inh conf inactive | IN multimer up 12.7 | TRFRET interf inactive | LEDGF integ conf 25.9
CN(C(=S)Nc1cccnc1)c1ccc(O)cc1	LEDGF integ inh 29.2, TDP2 inh 29.5 | TDP2 inh conf inactive | IN multimer up inactive | TRFRET interf inactive | LEDGF integ conf inactive
O=S1(=O)CC(N2CCN(CCO)CC2)CN1Cc1cn(Cc2ccccc2)nn1 (centres undefined)	none
CCOC(=O)C1=NOC(C(C)=O)(C(=O)NC2CCCC2)C1 (centres undefined)	none (no result: ARFGAP1 inhibitor, ASAP1 GAP inh)
Cc1ccc(NC2=CC(=O)C(=O)c3ccccc32)cc1	LEDGF integ inh 22.9, TDP2 inh 69.7 | TDP2 inh conf 38.5 | IN multimer up 9.0 | TRFRET interf inactive | LEDGF integ conf 39.5
COC(=O)[C@]12C[C@H](CC(=O)NCC3CCCCC3)C(=O)N(Cc3cccc4ccccc34)C1=C[C@H](C(C)(C)C)O[C@@H]2C	none (no result: ARFGAP1 inhibitor, ASAP1 GAP inh)
C/C(=N/NC(=O)CSc1nnc(SCc2ccc(C)cc2)s1)c1cccc(O)c1	none (no result: ARFGAP1 inhibitor, ASAP1 GAP inh)
CN(C)c1cccc2c(S(=O)(=O)Nc3ccccn3)cccc12	LEDGF integ inh 19.4, TDP2 inh 55.7 | TDP2 inh conf inactive | IN multimer up inactive | TRFRET interf inactive | LEDGF integ conf inactive
CCCC(=O)N1CCC[C@]2(CC[C@H](CCC(=O)OCC)O2)C1	none (no result: ARFGAP1 inhibitor, ASAP1 GAP inh)
